# The sample as a whole holds a higher share of hits than the screen did.
# Lmaj promast – Leishmania major promastigote growth inhibition, primary screen. Leishmania major promastigotes, resazurin fluorescence viability. inhibition, % at 10 µM. 200,000 tested, 9% active. AID 1063, 2008; in the data active = inhibition above about 50%;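 note: promastigotes grown with compound for 44 hours at 28 °C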
# S1P3 antagonist – S1P3 receptor antagonists, primary screen, cell-based; inhibition, % at 4.98 µM; CHO S1P3 NFAT-BLA reporter, FRET fluorescence, antagonist mode; Sphingosine 1-phosphate receptor 3 (Homo sapiens), Q99500; AID 485, 2006; 170,000 tested, 0.27% active;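 active = inhibition above the plate cutoff, the mean inhibition of test wells on that plate plus 3 SD, cut at about 28% in these data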;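 note: cells challenged with S1P at its EC80 of 0.8 µM; blue over green emission ratio from cleaved BLA substrate after 4 h stimulation; 0% = S1P-stimulated wells and 100% = unstimulated DMSO-only wells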
# MDM2 E3 inh – MDM2-luciferase reporter signal enhancers, primary screen, MDM2 E3 ligase inhibitor project, cell-based, luminescence, 1536-well; 210,000 tested, 0.11% active; E3 ubiquitin-protein ligase Mdm2 (Homo sapiens), Q00987; AID 1230, 2008; signal enhancement, % at 5 µM; cell-based MDM2 ubiquitination luciferase reporter, 2 h; 0 = plate control, 100 = twice control, blank-subtracted;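 active = signal enhancement of 30% or more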;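 note: luminescence tracks abundance of the self-degrading MDM2-luciferase fusion protein; higher signal means inhibition of MDM2 E3 ligase activity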
#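 Material: stable MDM2–luciferase fusion reporter cells / Quantity: 2000 cells/well / Dosing: single 5 µM compound dose, 0.2% final DMSO / Buffer or medium: DMEM / Schedule: 4 h cell settling then 2 h compound exposure, 37 °C / Detection: luminescence with SteadyLite reagent, 15 min at room temperature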
# S1P4 ag – S1P4 receptor agonists, primary screen, cell-based. 220,000 tested, 0.35% active. S1P4-expressing cell line, agonist reporter assay. AID 1509, 2009. activation, % at 4.98 µM; in the data active = activation above about 11%;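 note: 0% = DMSO vehicle and 100% = reference agonist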
# Target sequence (O95977 whole entry, looked up): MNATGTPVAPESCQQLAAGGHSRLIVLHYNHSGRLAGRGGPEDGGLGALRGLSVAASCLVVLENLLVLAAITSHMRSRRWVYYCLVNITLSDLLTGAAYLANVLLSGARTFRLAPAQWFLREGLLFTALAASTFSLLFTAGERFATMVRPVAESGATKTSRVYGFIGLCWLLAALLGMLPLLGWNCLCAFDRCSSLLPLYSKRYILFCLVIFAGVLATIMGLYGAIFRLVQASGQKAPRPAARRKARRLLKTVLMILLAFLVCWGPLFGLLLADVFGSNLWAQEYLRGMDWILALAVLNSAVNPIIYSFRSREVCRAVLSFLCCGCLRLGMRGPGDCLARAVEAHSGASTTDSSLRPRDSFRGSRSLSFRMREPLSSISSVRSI
# S1P4 antag – S1P4 receptor antagonists, primary screen, cell-based; Sphingosine 1-phosphate receptor 4 (Homo sapiens), O95977; S1P4-expressing cells, antagonist mode, reporter read-out; inhibition, % at 4.98 µM; 220,000 tested, 0.26% active; AID 1510, 2009; in the data active = inhibition above about 29%;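 note: 0% = wells stimulated with agonist and 100% = vehicle wells without agonist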
# Active calls of the source: *; · = no result shown.
SMILES,Lmaj promast,S1P3 antagonist,MDM2 E3 inh,S1P4 ag,S1P4 antag
C=CCSc1nnc(NC(=O)CSc2nc3ccccc3o2)s1,-13.8,-28.2,-11.1,1.0,-1.3
COc1ccccc1NS(=O)(=O)c1cccc(NC(=O)c2nc3nc(C)cc(C)n3n2)c1,71.9*,·,-9.3,4.5,-16.1
CCOC(=O)Cn1c(=S)[nH]c2c(oc3ccc(Cl)cc32)c1=O,-4.6,·,23.3,-1.0,-2.3
Clc1ccc(Cn2c(CN3CCCC3)nc3ccccc32)cc1,99.6*,-3.7,·,1.3,6.9
O=[N+]([O-])c1ccc(O)c(/C=N/Nc2nn[nH]n2)c1,-10.9,-12.8,-5.8,-0.6,-7.7
CC(C)(C)C1CCC(OCC(O)CN2CCN(Cc3ccccc3)CC2)CC1 (stereo not given),91.4*,3.7,-5.0,-0.6,-9.3
O=C(NC1CCCCC1)C(c1ccccc1)N1CCc2ccccc21 (stereo not given),50.4*,·,-4.5,0.2,-0.7
Cc1cccnc1Nc1nc(-c2ccc(O)c(O)c2)cs1,57.6*,·,-7.6,3.0,-3.0
COc1ccc(CC2(CO)CCN(C(C)Cc3ccc(Cl)cc3)CC2)cc1 (stereo not given),86.2*,-18.5,-13.2,-2.5,8.6
CCc1nn(CC(=O)NCCCN(CC)Cc2ccccc2)c(=O)c2cc3sccc3n12,55.3*,-11.5,-4.3,0.9,6.8
Cn1c(-c2cccc(Br)c2)cnc1NCc1cccnc1,97.4*,0.5,-4.2,-1.6,-3.4
CCC(C)(C)c1ccc(OCCCC[n+]2cccc(C)c2)c(C(C)(C)CC)c1,100.5*,-0.6,-59.0,0.1,-9.2
Cc1ccc(Nc2ccc([N+](=O)[O-])nc2[N+](=O)[O-])cc1,69.8*,·,-5.5,0.1,4.1
Cc1ccc(-n2cc(CNCCc3cscn3)c(-c3ccc(F)cc3)n2)cc1,74.6*,-2.3,-3.1,0.1,-27.2
COc1ccccc1Nc1nc(-c2sc(NC(=O)c3ccccc3)nc2C)cs1,81.1*,·,-2.5,1.1,-4.4
COc1cccc(C(=O)NCC(=O)N/N=C/c2cccs2)c1,0.2,-33.4,-8.8,-2.9,-4.3
CCn1cc(C(=O)Nc2ccc(OC)c(S(=O)(=O)N3CCCCC3)c2)c(=O)c2ccc(C)nc21,67.1*,-4.8,1.1,0.4,-8.5
CCCCc1cc(=O)oc2cc(O)cc(O)c12,29.0,-21.1,-16.5,0.0,-19.4
CC1=NN(c2ccccc2)C(=O)/C1=C/C=C/c1ccc(N(C)C)cc1,67.7*,-28.8,-91.4,-0.7,-10.3
Cc1noc(C)c1S(=O)(=O)N1CCCC(C(=O)N2CCN(C3CCCCC3)CC2)C1 (stereo not given),92.7*,-10.7,-4.8,-1.5,-13.6
CCNc1nc2c(c(=O)[nH]c(=O)n2C)n1CC(C)C,-7.9,-9.6,-6.3,3.4,-15.8
CCc1cccc(C)c1NC(=O)CO/N=C(\N)CC(=O)NC1CCCCC1,-6.5,-9.6,-4.8,1.8,-0.5
COc1ccc(-c2cc(=O)oc3c(C)c(OC(=O)c4cccs4)ccc23)cc1,-3.2,-5.4,-25.1,-1.1,-24.1
CCOC(=O)CNC(=O)N1CCCC(CNS(=O)(=O)Cc2ccccc2)C1 (stereo not given),-2.8,3.5,-6.8,-0.9,-8.7
Fc1ccc(Nc2nc(-c3ccncc3)nc3ccccc23)cc1F,81.0*,-3.0,-13.3,-0.4,-7.8
SMILES,Lmaj promast,S1P3 antagonist,MDM2 E3 inh,S1P4 ag,S1P4 antag
O=c1c2oc3ccccc3c2[nH]c(=S)n1-c1ccc(F)cc1,-6.4,-0.8,-5.3,2.9,-5.2
COc1ccc(C2C(C#N)=C(N)Oc3n[nH]c(C)c32)cc1CSc1ccccn1 (stereo not given),97.6*,·,-5.1,3.2,3.1
Cc1snc(S(=O)(=O)Cc2ccccc2Cl)c1C#N,2.4,·,-15.6,2.4,-74.8
CC1=NN(c2ccccc2)C(=O)/C1=C/c1cc2cc(C)ccc2nc1N1CCCCC1,90.0*,·,-5.8,0.6,-8.8
COc1ccc(Cn2c(-c3ccc(Br)cc3)c[n+]3ccccc23)cc1,99.0*,2.1,-6.2,1.8,-22.4
CCCCCC[N+](C)(C)CCSSCC[N+](C)(C)CCCCCC,·,-7.0,-8.1,0.3,1.5

# Source: PubChem
